Screens: PubChem BioAssay, Broad Institute
FGF22 binding: binders of human FGF22 protein, primary screen, FGF22 synaptogenesis inhibitor project, biophysical, thermal shift, single point. recombinant FGF22 thermal shift, SYPRO orange fluorescence; percent of sucrose octasulfate shift, DMSO zero. Fibroblast growth factor 22 (Homo sapiens), Q9HCT0. activity (Tm shift, normalised), % at 9.99 µM. 1.5% of 340,000 active;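 active = mean Tm shift, scaled 0 neutral to 100 positive control, at about 1.3% or above, every replicate too, limit read from the data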
Target sequence (Q9HCT0 whole entry, looked up): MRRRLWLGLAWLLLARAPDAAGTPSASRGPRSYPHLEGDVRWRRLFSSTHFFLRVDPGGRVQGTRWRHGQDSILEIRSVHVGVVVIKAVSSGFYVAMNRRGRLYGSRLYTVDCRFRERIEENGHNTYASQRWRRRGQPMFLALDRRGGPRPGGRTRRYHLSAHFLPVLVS
FN deposition inh: inhibitors of fibronectin matrix deposition, primary screen, AH1F cells, Alexa488-fibronectin fluorescence, plate reader | inhibition, % at 12.6 µM | AH1F fibroblasts, overnight | 0.086% of 350,000 active;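 active = mean inhibition across replicates of 30% or more, regardless of how many single replicates reach that level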
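test system = AH1F fibroblasts assembling fluorescent fibronectin matrix | quantity = 10000 AH1F cells per well | buffer or medium = DMEM plus 2% serum, read in PBS | doses = single dose, pinned | incubation = 1 h cell attachment, overnight exposure to compound and label | detection = fluorescence at 485 nm excitation, 525 nm emission | read-out basis = inhibition from reduced deposited-fibronectin fluorescence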
E-sel inducer: E-selectin induction in HUVECs, primary screen, imaging, HUVEC, immunofluorescence imaging, single point | AID 686992, 2013 | normalized: neutral wells 0, TNF-alpha wells 100 | activation, % at 7.58 µM | 0.37% of 260,000 active | P16581;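 active = mean E-selectin-positive cell signal at least 10% of the positive control, reached in at least 60% of replicates, without over 20% cell loss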
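Test system: HUVEC; input: 3,000 HUVEC/well; measured by: immunofluorescence imaging; read-out: % PE-positive cells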
SIRT5 block: SIRT5 desuccinylase inhibitors, primary screen, biochemical, fluorescence imaging, single point, set 5; 1.1% of 330,000 active; NAD-dependent protein deacylase sirtuin-5, mitochondrial (Homo sapiens), Q9NXA8; Purified SirT5, succinyl-peptide AMC, trypsin-coupled fluorescence; inhibition, % at 15 µM; in the data active = inhibition above about 15%
C2C12 statin: suppressors of statin myotoxicity in C2C12 myotubes, primary screen, cell-based, single point, plate reader. C2C12 myotubes + simvastatin, ATP luminescence, 48 h; scaled: DMSO 0, geranylgeraniol control 100. rescue of ATP level, % at 7.49 µM. 0.78% of 330,000 active;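 active = mean ATP rescue above about 67%, or every replicate alone reaching that limit, limit read from the data, passing the limit was not always enough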;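 note: myotubes were challenged with 10 µM simvastatin during compound exposure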
rRNA inh HTS: reduced GFP signal of wild-type E. coli, primary screen, bacterial rRNA inhibitor project, GFP/RFP fluorescence, OD600, single point; 1.6% of 350,000 active; GFP signal change (wild-type ribosome), % (test concentration not listed); E. coli WT GFP vs humanized-ribosome RFP mutants, 24 h; hits give low values; DMSO median 0, no signal -100;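 active = significant combined selectivity score with lowered wild-type GFP, culture density cut under 30%, mutant RFP and density less affected; inactive = any of these conditions unmet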
Hits are given with their value; – = inactive; · = not tested or not shown. This is a sample that favours compounds with a hit; in the whole collection about 4% have one here.

SMILES	FGF22 binding	FN deposition inh	E-sel inducer	SIRT5 block	C2C12 statin	rRNA inh HTS
O=C(C[C@H]1CC[C@H]2NC[C@H](O)COC[C@@H]2O1)NCc1ccc2c(c1)OCO2	–	–	–	·	–	–
COc1cc(CCC(=O)OCC(N)=O)cc(OC)c1OC	43.5	–	·	–	–	–
O=C(O)CCNC(=O)c1ccc(Br)o1	·	·	·	·	–	·
C[C@@H]1CN([C@@H](C)CO)C(=O)c2cc(NC(=O)Cc3ccccc3)ccc2O[C@@H](C)CCCCO[C@H]1CN(C)Cc1ccccc1	–	–	·	–	·	–
O=C(Nc1ccc(N2CCCC2)c(Cl)c1)c1ccc([N+](=O)[O-])o1	43	–	–	–	·	–
C[C@@H]1CN([C@H](C)CO)C(=O)c2cccc(NC(=O)c3nc4ccccc4s3)c2O[C@@H]1CN(C)C(=O)Nc1cccc2ccccc12	–	–	–	–	81	–
CCOC(=O)c1ccc(NC(=O)c2ccc(NC(=O)c3ccccc3)cc2)cc1	·	–	·	·	–	·
C[C@H]1CN([C@@H](C)CO)C(=O)Cc2cc(NC(=O)c3ccncc3)ccc2O[C@H]1CN(C)S(=O)(=O)c1ccccc1	–	–	–	–	–	–
CCN1CCN(CC(=O)Nc2nc3ccccc3s2)CC1	–	–	·	–	–	–
Cc1nn2c(NCc3ccccn3)cc(C(C)(C)C)nc2c1-c1ccccc1	–	–	·	–	–	–
Cc1ccc(N2CCN(C(=O)CCc3nc4ccccc4[nH]3)CC2)c(C)c1	–	–	–	–	–	–
CC(SC(=S)N1CCCC1)C(=O)O (configuration not stated)	–	–	·	20	·	–
C/C(=N\NC(=O)CSc1nc2ccccc2s1)c1ccco1	–	–	–	–	·	·
Cc1cccc(N2C(=O)C(O)=C(C(=O)c3cccs3)C2c2ccc(Cl)cc2)n1 (configuration not stated)	–	–	–	–	·	-34
O=C(NCc1ccc(Cl)cc1)c1cc([N+](=O)[O-])ccc1Cl	43	–	–	–	·	–
CCOC(=O)N1CCN(C(=O)c2ccc3c(=O)n(CCc4ccccc4)c(=O)[nH]c3c2)CC1	·	–	–	·	176.9	·
CC(=O)Nc1ccc(N/C=C2/CCCC2=O)cc1	–	–	·	–	·	–
CSCCC(=O)Nc1nc(-c2ccccn2)cs1	–	·	·	–	·	-29
CC1=Nc2cc(C(=O)NCCCOC(C)C)ccc2Sc2ccccc21	43.0	–	·	–	·	–
CC(Oc1ccccc1)C(=O)NC1CCCCCCC1 (configuration not stated)	–	–	·	–	–	–
O=[N+]([O-])c1ccc(CN2CCN(c3ccccc3)CC2)o1	–	–	–	–	–	–
CNC[C@H]1Oc2ccc(N(C)C)cc2CC(=O)N(C)C[C@@H]1C	·	–	·	·	·	–
COc1ccc(C)cc1NC(=O)c1nn(C)c(C(=O)Nc2cc(C)ccc2OC)c1[N+](=O)[O-]	–	–	·	–	–	–
COc1ccc(CN2C[C@@H](CO)O[C@@H](n3cnc4c(NCc5ccc(F)cc5)ncnc43)C2)cc1	–	–	–	·	81.3	·
C[C@@H]1CCCCO[C@H](CN(C)Cc2ccc(Cl)c(Cl)c2)[C@@H](C)CN([C@H](C)CO)C(=O)c2cc(NC(=O)CCCCCC(=O)Nc3ccccc3N)ccc2O1	–	–	–	·	·	–
Cc1cccc(NC(=O)CSc2nnc(-c3n[nH]c4ccccc34)o2)c1	–	–	·	16	·	–
CO[C@H]1CN(C)C(=O)c2cc(NC(=O)C3CCOCC3)ccc2OC[C@H](C)N(Cc2cccnc2)C[C@H]1C	·	–	–	–	–	–
COc1ccc(C(=O)NNC(=O)c2cccc3ccccc23)cc1	44	–	–	·	–	–
